Measured values reported in ChEMBL document CHEMBL1121884, “Piperazinylquinoxalines with central serotoninmimetic activity” (1981).
Activity calls are given as the source filed them. No cut-off for these calls is given here.

What was measured:
Rattus norvegicus [1] = experiment: Ability to elicit head twitches in rats a response characteristic of a serotonin mimetic action in the central nervous system was measured after 1.0 mg/kg of ip administration; type: functional; settings: route intraperitoneal
How it was run: (§1)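 Female Sprague-Dawley rats (150-250 g), compound given ip in 1% methylcellulose vehicle, dose as base weight; quantal scoring of rats showing at least one head twitch during a 2-min observation beginning 30 min after dosing; usually six rats per dose level; vehicle controls run.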

Rattus norvegicus [2] = experiment: Serotonin neuronal reuptake blocking activity was determined by the antagonism of the head twitch response induced by treatment of rats with p-chloromethamphetamine (PCMA) after 1.0 mg/kg of ip administration; type: functional; settings: route intraperitoneal
How it was run: (§2)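 Female Sprague-Dawley rats (150-250 g) dosed ip with compound (1% methylcellulose vehicle, dose as base weight), then p-chloromethamphetamine 6.0 mg/kg ip 1 h later; head twitches observed 30 min after PCMA; scored as rats not twitching; usually six rats per dose; ED50 = dose antagonizing PCMA head twitch in 50% of animals, with 95% confidence limits.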

Rattus norvegicus [3] = experiment: Ability to elicit head twitches in rats a response characteristic of a serotonin mimetic action in the central nervous system after 9 mg/kg of ip administration; type: functional; settings: route intraperitoneal; how it was run: as §1
Rattus norvegicus [4] = experiment: Serotonin neuronal reuptake blocking activity was determined by the antagonism of the head twitch response induced in rats with p-chloromethamphetamine (PCMA) after 9 mg/kg of ip administration; type: functional; settings: route intraperitoneal; how it was run: as §2
Rattus norvegicus [5] = experiment: Ability to elicit head twitches in rats a response characteristic of a serotonin mimetic action in the central nervous system was measured after 3 mg/kg of ip administration; type: functional; settings: route intraperitoneal; how it was run: as §1
Rattus norvegicus [6] = experiment: Serotonin neuronal reuptake blocking activity was determined by the antagonism of the head twitch response induced by treatment of rats with p-chloromethamphetamine (PCMA) after 3 mg/kg of ip administration; type: functional; settings: route intraperitoneal; how it was run: as §2
[7] = molecular target: Sodium-dependent serotonin transporter (Rattus norvegicus) (UniProt P31652); experiment: (§3) Serotonin neuronal reuptake blocking activity was determined by the antagonism of the head twitch response induced by treatment of rats; type: functional; design: concentration or dose not given beside the values; how it was run: as §2
Sequence of Sodium-dependent serotonin transporter (Rattus norvegicus) (P31652 whole entry): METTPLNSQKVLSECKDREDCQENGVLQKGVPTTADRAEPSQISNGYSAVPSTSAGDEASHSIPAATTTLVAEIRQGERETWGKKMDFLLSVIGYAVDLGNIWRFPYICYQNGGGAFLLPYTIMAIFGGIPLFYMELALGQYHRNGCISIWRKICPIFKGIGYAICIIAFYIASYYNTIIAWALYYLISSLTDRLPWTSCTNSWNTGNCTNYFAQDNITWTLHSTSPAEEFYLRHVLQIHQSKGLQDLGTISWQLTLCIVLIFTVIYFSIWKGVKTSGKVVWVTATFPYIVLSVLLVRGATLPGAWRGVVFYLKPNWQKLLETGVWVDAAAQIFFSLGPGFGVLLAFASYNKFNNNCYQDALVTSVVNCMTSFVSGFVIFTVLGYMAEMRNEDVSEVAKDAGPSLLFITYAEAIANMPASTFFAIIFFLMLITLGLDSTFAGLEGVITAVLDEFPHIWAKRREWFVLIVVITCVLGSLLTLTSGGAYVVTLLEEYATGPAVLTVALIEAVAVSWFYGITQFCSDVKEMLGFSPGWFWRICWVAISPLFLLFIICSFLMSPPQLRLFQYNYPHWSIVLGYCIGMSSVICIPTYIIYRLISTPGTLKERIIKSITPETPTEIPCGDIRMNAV

Rattus norvegicus [8] = experiment: Serotonin neuronal reuptake blocking activity was determined by the antagonism of the head twitch response induced in rats with p-chloromethamphetamine (PCMA) after 40 mg/kg of ip administration; Animals succumbed; type: functional, organism-based; design: dose 40 mg/kg; how it was run: as §2
[9] = molecular target: Sodium-dependent serotonin transporter (Rattus norvegicus) (UniProt P31652); experiment: as §3; type: functional; design: concentration or dose not given beside the values; how it was run: as §2; remark: listed apart in the source
[10] = molecular target: T1, Serotonin (5-HT) receptor (Rattus norvegicus) (UniProt P35563+P35365+P32305+P31388+Q9JJ16+P28564+P30994+Q62758+P08909+P14842+P30940+P35364+P19327+P28565); experiment: (§4) Ability to elicit head twitches in rats (a serotonin mimetic response); type: functional; design: concentration or dose not given beside the values; how it was run: as §1
[11] = molecular target: T1, Serotonin (5-HT) receptor (Rattus norvegicus); experiment: as §4; type: functional; design: concentration or dose not given beside the values; how it was run: as §1; remark: listed apart in the source
Rattus norvegicus [12] = experiment: Ability to elicit head twitches in rats a response characteristic of a serotonin mimetic action in the central nervous system after 40 mg/kg of ip administration; Animals succumbed; type: functional, organism-based; design: dose 40 mg/kg; how it was run: as §1
[13] = molecular target: T1, Serotonin (5-HT) receptor (Rattus norvegicus); experiment: as §4; type: functional; design: concentration or dose not given beside the values; how it was run: as §1; remark: listed apart in the source
[14] = molecular target: Sodium-dependent serotonin transporter (Rattus norvegicus) (UniProt P31652); experiment: Serotonin neuronal reuptake blocking activity was determined by the antagonism of the head twitch response induced in rats; type: functional; design: concentration or dose not given beside the values; how it was run: as §2
Rattus norvegicus [15] = experiment: Serotonin neuronal reuptake blocking activity was determined by the antagonism of the head twitch response induced by treatment of rats with p-chloromethamphetamine (PCMA) after 1 mg/kg of ip administration; type: functional; settings: route intraperitoneal; how it was run: as §2
Rattus norvegicus [16] = experiment: Ability to elicit head twitches in rats a response characteristic of a serotonin mimetic action in the central nervous system was measured after 1 mg/kg of ip administration; type: functional; settings: route intraperitoneal; how it was run: as §1
Rattus norvegicus [17] = experiment: Ability to elicit head twitches in rats a response characteristic of a serotonin mimetic action in the central nervous system was measured after 1 mg/kg of ip administration; 5/36; type: functional; settings: route intraperitoneal; how it was run: as §1
Rattus norvegicus [18] = experiment: Serotonin neuronal reuptake blocking activity was determined by the antagonism of the head twitch response induced by treatment of rats with p-chloromethamphetamine (PCMA) after 1.0 mg/kg of ip administration; 5/36; type: functional; settings: route intraperitoneal; how it was run: as §2
Rattus norvegicus [19] = experiment: Serotonin neuronal reuptake blocking activity was determined by the antagonism of the head twitch response induced by treatment of rats with p-chloromethamphetamine (PCMA) after 3 mg/kg of ip administration; 13/36; type: functional; settings: route intraperitoneal; how it was run: as §2
Rattus norvegicus [20] = experiment: Serotonin neuronal reuptake blocking activity was determined by the antagonism of the head twitch response induced in rats with p-chloromethamphetamine (PCMA) after 9 mg/kg of ip administration; 24/36; type: functional; settings: route intraperitoneal; how it was run: as §2
Rattus norvegicus [21] = experiment: Ability to elicit head twitches in rats a response characteristic of a serotonin mimetic action in the central nervous system was measured after 3 mg/kg of ip administration; 11/36; type: functional; settings: route intraperitoneal; how it was run: as §1
Rattus norvegicus [22] = experiment: Ability to elicit head twitches in rats a response characteristic of a serotonin mimetic action in the central nervous system after 20 mg/kg of ip administration; type: functional; settings: route intraperitoneal; how it was run: as §1
Rattus norvegicus [23] = experiment: Ability to elicit head twitches in rats a response characteristic of a serotonin mimetic action in the central nervous system was measured after 1.2 mg/kg of ip administration; type: functional; settings: route intraperitoneal; how it was run: as §1
Rattus norvegicus [24] = experiment: Ability to elicit head twitches in rats a response characteristic of a serotonin mimetic action in the central nervous system was measured after 5 mg/kg of ip administration; type: functional; settings: route intraperitoneal; how it was run: as §1
Rattus norvegicus [25] = experiment: Ability to elicit head twitches in rats a response characteristic of a serotonin mimetic action in the central nervous system was measured after 2 mg/kg of ip administration; type: functional; settings: route intraperitoneal; how it was run: as §1
Rattus norvegicus [26] = experiment: Ability to elicit head twitches in rats a response characteristic of a serotonin mimetic action in the central nervous system after 6 mg/kg of ip administration; type: functional; settings: route intraperitoneal; how it was run: as §1
Rattus norvegicus [27] = experiment: Ability to elicit head twitches in rats a response characteristic of a serotonin mimetic action in the central nervous system was measured after 0.67 mg/kg of ip administration; type: functional; settings: route intraperitoneal; how it was run: as §1
Rattus norvegicus [28] = experiment: Serotonin neuronal reuptake blocking activity was determined by the antagonism of the head twitch response induced by treatment of rats with p-chloromethamphetamine (PCMA) after 0.67 mg/kg of ip administration; type: functional; settings: route intraperitoneal; how it was run: as §2
Rattus norvegicus [29] = experiment: Serotonin neuronal reuptake blocking activity was determined by the antagonism of the head twitch response induced in rats with p-chloromethamphetamine (PCMA) after 6 mg/kg of ip administration; type: functional; settings: route intraperitoneal; how it was run: as §2
Rattus norvegicus [30] = experiment: Serotonin neuronal reuptake blocking activity was determined by the antagonism of the head twitch response induced by treatment of rats with p-chloromethamphetamine (PCMA) after 2 mg/kg of ip administration; type: functional; settings: route intraperitoneal; how it was run: as §2

Structure (SMILES)	PCMA antagonism [7]	PCMA antagonism [9]	Activity [10]	Activity [11]	Activity [13]	PCMA antagonism [14]	other results
Cn1c(=O)c(N2CCNCC2)nc2ccccc21	–	–	–	–	–	–	Activity (Rattus norvegicus [1]): 1; PCMA antagonism (Rattus norvegicus [2]): 1; Activity (Rattus norvegicus [3]): 5; PCMA antagonism (Rattus norvegicus [4]): 0; Activity (Rattus norvegicus [5]): 3; PCMA antagonism (Rattus norvegicus [6]): 2
Fc1cccc2ncc(N3CCNCC3)nc12	0	1	6	1	–	–	PCMA antagonism (Rattus norvegicus [8]): Active; Activity (Rattus norvegicus [12]): Active
O=C(O)C1CN(c2cnc3ccccc3n2)CCN1 (configuration not stated)	0	0	1	2	0	0	–
Cc1cccc2nc(N3CCNCC3)cnc12.Cl	–	–	–	–	–	–	PCMA antagonism (Rattus norvegicus [15]): 0; Activity (Rattus norvegicus [3]): 5; PCMA antagonism (Rattus norvegicus [4]): 1; Activity (Rattus norvegicus [5]): 4; Activity (Rattus norvegicus [16]): 0; PCMA antagonism (Rattus norvegicus [6]): 1
N#Cc1ccc2nc(N3CCNCC3)cnc2c1	–	–	–	–	–	–	Activity (Rattus norvegicus [17]): 5; PCMA antagonism (Rattus norvegicus [18]): 5; PCMA antagonism (Rattus norvegicus [19]): 13; PCMA antagonism (Rattus norvegicus [20]): 24; Activity (Rattus norvegicus [21]): 11
Cl.Clc1nc2ccccc2nc1N1CCNCC1	–	–	–	–	–	–	Activity (Rattus norvegicus [22]): 1; Activity (Rattus norvegicus [23]): 2; Activity (Rattus norvegicus [24]): 3
c1ccc2nc(N3CCNCC3)cnc2c1	2	2	12	9	–	–	PCMA antagonism (Rattus norvegicus [8]): Active; Activity (Rattus norvegicus [12]): Active
Nc1nc2ccccc2nc1N1CCNCC1	1	1	3	2	6	0	–
Oc1nc2ccccc2nc1N1CCNCC1	–	–	6	2	0	1	–
CN1CCN(c2nc3ccccc3nc2O)CC1	1	0	0	0	6	0	–
COc1cccc2nc(N3CCNCC3)cnc12	0	1	2	1	3	2	–
COc1ccc2ncc(N3CCNCC3)nc2c1	–	–	–	–	–	–	Activity (Rattus norvegicus [25]): 5; Activity (Rattus norvegicus [26]): 6; Activity (Rattus norvegicus [27]): 1
Brc1ccc2nc(N3CCNCC3)cnc2c1.Cl	–	–	–	–	–	–	PCMA antagonism (Rattus norvegicus [28]): 2; PCMA antagonism (Rattus norvegicus [29]): 2; Activity (Rattus norvegicus [25]): 4; PCMA antagonism (Rattus norvegicus [30]): 3; Activity (Rattus norvegicus [26]): 2; Activity (Rattus norvegicus [27]): 0
Clc1cc2ncc(N3CCNCC3)nc2cc1Cl	1	4	2	0	1	3	–
CN(C)CCn1c(=O)c(N2CCNCC2)nc2ccccc21	2	0	0	1	1	0	–
CC(=O)N1CCN(c2cnc3cc(Cl)ccc3n2)CC1	0	1	2	2	1	0	–
